MT stabilize HCS = microtubule stabilization, imaging screen. HeLa tubulin immunostaining HCS, 24 h; share of cells brighter than vehicle mean+2SD. % tubulin-high responders, % at 10 µM. actives 0.83% (n = 200,000). AID 2205;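 active = plate Z-score above 3 for both tubulin-high and condensed-nucleus cell shares, with cell loss under 80%, at 10 µM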;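 note: anti alpha tubulin signal scored within the nucleus-defined area of each cell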
RAM network inh = yeast RAM network inhibition; S. cerevisiae dse1pr::URA3 reporter, 5-FOA growth OD615, 2 d; analog-sensitive cbk1-as2 kinase mutant strain; actives 1.8% (n = 190,000); inhibition, % at 50 µM;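 active = inhibition above a set limit, 3 SD over mean compound inhibition, cut at about 8.4% in these data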;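 note: inhibition rescues growth on 5-FOA so higher OD means more RAM inhibition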
HMGR II inh = blocks class II HMG-CoA reductase of Enterococcus faecalis | purified E. faecalis HMGR, NADPH absorbance 340 nm kinetic | inhibition, % at 10 µM | actives 0.41% (n = 190,000) | AID 1066;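 active = inhibition above a set limit, the median over all tested compounds plus 3 SD, cut at about 9.5% in these data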;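 note: enzyme runs in reverse so mevalonate oxidation gives rising NADPH absorbance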
BB579 growth dn = yeast BB579 growth reduction in restrictive medium. S. cerevisiae BB579 growth, OD615, 48 h. inhibition, % at 10 µM. actives 0.51% (n = 140,000);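 active = inhibition above a set limit, 3 SD over the mean compound inhibition, cut at about 44% in these data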
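Assay system: S. cerevisiae DeaD strain BB579 yeast. Medium: CSMM-D restrictive synthetic medium containing dextrose (glucose). Times: 4 h cell preincubation, 48 h compound exposure, 30 °C humidified. Signal: OD615 turbidity measurement. Benchmarks: positive control amphotericin B 10 µg/mL.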
bCat nuc transl = modulators of beta-catenin nuclear translocation; HeLa beta-catenin nuclear translocation, immunofluorescence imaging; nuclear translocation activity, % at 5 µM; actives 0.3% (n = 190,000); AID 1665;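 active = nuclear translocation activity above 50% at 5 µM, with a well cell count of 50 or more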;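 note: per-cell ratio of nuclear to cytoplasmic median beta-catenin stain intensity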
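test system = HeLa cells, endogenous beta-catenin | dosing = single 5 µM dose plus 0.02–20 µM confirmation series | times = compound treatment 24 h, 37°C, 5% CO2 | technique = beta-catenin immunofluorescence imaging with DAPI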
Yeast life ext = extends the lifespan of yeast; S. cerevisiae growth with nicotinamide, OD615; deaD strain in restrictive glucose medium; inhibition of the nicotinamide effect, % at 10 µM; actives 0.68% (n = 130,000); AID 775;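 active = inhibition above a set limit, placed 3 SD over the median of all compounds, cut at about 26% in these data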
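assay system = DeaD-strain S. cerevisiae | measured by = absorbance at 615 nm | probe or stimulus = nicotinamide 1.5 mM | buffer or medium = CSMM-D glucose medium, restrictive | times = 48 h at 30 °C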
Hits are given with their value; i = inactive; nt = not tested or not shown. Sampled rows, rich in hits. Any-hit rate of the full collection: about 3.5%.

SMILES | MT stabilize HCS | RAM network inh | HMGR II inh | BB579 growth dn | bCat nuc transl | Yeast life ext
Cc1cc(C(=O)CCl)c(C)n1CCc1ccc(F)cc1 | i | i | i | nt | i | nt
O=C(Oc1c(Cl)cc(Cl)c2cccnc12)c1cccs1 | i | i | i | 98.9 | i | nt
CSC1=NC(C(Cl)(Cl)Cl)N=C(c2ccc(C)cc2)N1 (stereo not drawn) | i | i | i | nt | 108 | nt
O=C(CN1C(=O)CSc2ccccc21)Nc1ccc2c(c1)OCCO2 | i | i | i | i | nt | i
Cc1cc(Cl)ccc1Oc1ncc(-c2ccc(Cl)cc2)cn1 | i | 11 | i | i | nt | i
Cc1cc(C)c2c(N)c(C(=O)N3CCc4ccccc4C3)sc2n1 | i | i | i | nt | i | nt
CCc1ccc(/C=C/C(=O)c2cc(Br)ccc(=O)c2O)cc1 | i | i | i | 89 | i | i
COc1cccc(Oc2cnc(N)nc2-c2ccc(OC)cc2O)c1 | i | 10.4 | i | i | i | i
Cc1cc(C(=O)CSc2nnc(NCc3ccccc3)s2)c(C)n1C | i | i | i | i | 111 | i
COC(=O)/C(=C\Nc1ccc(Cl)c2ccccc12)c1ncc(C(F)(F)F)cc1Cl | i | i | i | i | i | i
CCOc1ccccc1NC1=C(Cl)C(=O)N(c2ccccc2)C1=O | i | i | i | i | i | i
CN(C)CCCNC(=O)/C(=C\C=C\c1ccccc1)NC(=O)c1ccc([N+](=O)[O-])cc1 | nt | nt | nt | nt | i | nt
CC(C)CCc1noc(CN2CCN(c3ccc(Cl)cn3)CC2)n1 | i | i | i | nt | i | nt
CCC(Sc1ccc2nnc(-c3cccnc3)n2n1)C(=O)OC (stereo not drawn) | i | i | 9.6 | nt | i | nt
O=[N+]([O-])c1ccc(OC(F)F)c(/C=N/n2cnnc2)c1 | nt | nt | nt | nt | i | nt
COc1ccc(C(=O)N/N=C/c2ccc(OC)c(CSc3ccccn3)c2)cc1 | i | i | i | i | i | i
O=[N+]([O-])c1cccc(-c2nc(-c3ccccc3)c(-c3cccs3)[nH]2)c1 | i | 8.5 | i | i | i | i
Cc1ccc(O)c(-c2cc(-c3ccccc3C)[nH]n2)c1 | i | i | i | 99 | nt | i
C=C(C)COc1ccc(-c2[nH]ncc2Oc2cccc(OC)c2)c(O)c1 | i | i | i | 75.2 | i | i
O=C(Cc1n[nH]c(=O)[nH]c1=O)N/N=C/CCc1ccccc1 | nt | nt | nt | nt | i | nt
Cc1nn(Cc2ccccc2)c(Cl)c1/C=C/C(=O)OCC(=O)N1CCCC1=O | i | i | i | nt | i | nt
OC(CNCC(c1ccc(Cl)cc1Cl)c1c[nH]c2ccccc12)c1ccccc1 (stereo not drawn) | 11 | i | i | nt | i | nt
COc1ccc(CNC(=O)COC(=O)Cc2ccc(Cl)cc2Cl)cc1 | i | 11 | i | i | i | i
COC(=O)C/C=C/[C@@H](C)[C@@H](/C=N/O[C@H](C)c1cn([C@@H]2COC[C@H]2O)nn1)NS(=O)(=O)c1ccc(C)cc1 | i | i | i | i | nt | i
Cc1cccc(OCCn2c(S(=O)(=O)O)nc3ccccc32)c1 | i | i | i | i | i | i
SMILES | MT stabilize HCS | RAM network inh | HMGR II inh | BB579 growth dn | bCat nuc transl | Yeast life ext
CCOc1ccc(C2=Nc3ccc(Br)cc3C(c3ccc(N4CCOCC4)cc3)=NN2)cc1 | i | 10.1 | i | i | i | i
O=C1C(C2=C(O)c3ccccc3C2=O)=Nc2ccccc21 | i | i | i | i | i | 45
CCCCN1C(=O)/C(=C/C=C2\Oc3ccccc3N2CC)SC1=S | i | i | i | nt | i | nt
Cc1ccc(OCCNC(=O)C(=O)NCc2ccco2)cc1 | 17 | i | i | nt | i | nt
COc1cccc(N2CCN(c3ncnc4c3[nH]c3ccc(F)cc34)CC2C)c1 (stereo not drawn) | 26 | i | i | i | i | i
O=C(CCc1nnc(CCc2ccccc2)o1)NC(c1cccnc1)C(F)(F)F (stereo not drawn) | nt | nt | nt | nt | i | nt
CN(C)S(=O)(=O)c1cccc(NC(=O)Cn2cc(C(F)(F)F)cc(Cl)c2=O)c1 | i | i | 16 | nt | i | nt
COc1ccc(OC)c2[nH]c(=O)c(CCNC(=O)c3cc4ccccc4o3)cc12 | i | i | i | i | i | i
CCOc1cc(/C=C2\SC(=S)N(C(C(=O)O)c3ccccc3)C2=O)ccc1O (stereo not drawn) | nt | nt | nt | nt | i | nt
O=C(NCc1ccccn1)c1c(O)c2cccc3c2n(c1=O)CC3 | i | i | i | i | i | i

Source: PubChem
